Test results: ChEMBL document CHEMBL3603839, “Synthesis and antiproliferative activity of new bioconjugates of Salinomycin with amino acid esters” (Bioorg Med Chem Lett, 2015)

How the values were obtained:
LoVo [1] = assay: Selectivity index, ratio of IC50 for mouse BALB/3T3 cells to IC50 for human LoVo cells; format: functional
How it was run: (§1)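 Selectivity index is the IC50 in normal BALB/3T3 fibroblasts divided by the IC50 in the respective cancer line. SI above 1.0 is taken as a favourable value.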

BALB/3T3 = assay: Antiproliferative activity against mouse BALB/3T3 cells after 72 hrs; format: cell-based; details: BALB/3T3, 72 h
How it was run: (§2)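 IC50 values (mean ± SD) were measured against human colon adenocarcinoma LoVo cells, their doxorubicin-resistant LoVo/DX subline, MV4-11 cells, and normal murine embryonic fibroblasts (BALB/3T3).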

MV4-11 [2] = assay: Selectivity index, ratio of IC50 for mouse BALB/3T3 cells to IC50 for human MV4-11 cells; format: functional; how it was run: as §1
LoVo [3] = assay: Antiproliferative activity against human LoVo cells after 72 hrs; format: functional, cell-based; how it was run: as §2
[4] = Selectivity index, ratio of IC50 for mouse BALB/3T3 cells to IC50 for human LoVo/DX cells; format: functional; how it was run: as §1
MV4-11 [5] = assay: Antiproliferative activity against human MV4-11 cells after 72 hrs; format: functional, cell-based; details: MV4-11, 72 h; how it was run: as §2
LoVo [6] = assay: Resistant index, ratio of IC50 for human LoVo/DX cells to IC50 for LoVo cells; format: functional
How it was run: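 Resistance index was calculated from IC50 values obtained in the doxorubicin-resistant LoVo/DX subline and the parental LoVo line. RI 0–2 is classed as sensitive, 2–10 as moderately sensitive, and above 10 as strongly resistant.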

[7] = Antiproliferative activity against doxorubicin-resistant human LoVo/DX cells after 72 hrs; format: functional, cell-based; how it was run: as §2
[8] = Ratio of cisplatin IC50 to compound IC50 for doxorubicin-resistant human LoVo/DX cells; format: functional
[9] = Ratio of doxorubicin IC50 to compound IC50 for doxorubicin-resistant human LoVo/DX cells; format: functional

Row | Compound | IC50 (LoVo [3]) | IC50 (MV4-11 [5]) | Ratio IC50 (LoVo [1]) | IC50 (BALB/3T3) | Ratio IC50 (MV4-11 [2]) | Ratio IC50 [4] | Ratio IC50 (LoVo [6]) | IC50 [7] | Ratio IC50 [8] | Ratio IC50 [9]
1 | CC[C@@H](C(=O)[C@@H](C)[C@@H](O)[C@H](C)[C@@H]1O[C@@H]([C@@H](CC)C(=O)NCC(=O)OC)CC[C@@H]1C)[C@H]1O[C@]2(C=C[C@@H](O)[C@]3(CC[C@@](C)([C@H]4CC[C@](O)(CC)[C@H](C)O4)O3)O2)[C@H](C)C[C@@H]1C | 5.29 µM | 3.65 µM | 8.03 | 42.5 µM | 11.64 | 10.81 | 0.74 | 3.93 µM | – | –
2 | CC[C@@H](C(=O)[C@@H](C)[C@@H](O)[C@H](C)[C@@H]1O[C@@H]([C@@H](CC)C(=O)N[C@@H](Cc2ccccc2)C(=O)OC)CC[C@@H]1C)[C@H]1O[C@]2(C=C[C@@H](O)[C@]3(CC[C@@](C)([C@H]4CC[C@](O)(CC)[C@H](C)O4)O3)O2)[C@H](C)C[C@@H]1C | 3.49 µM | 2.89 µM | 4.87 | 17 µM | 5.89 | 4.87 | 1 | 3.49 µM | – | –
3 | CC[C@@H](C(=O)[C@@H](C)[C@@H](O)[C@H](C)[C@@H]1O[C@@H]([C@@H](CC)C(=O)N[C@@H](Cc2ccc(O)cc2)C(=O)OC)CC[C@@H]1C)[C@H]1O[C@]2(C=C[C@@H](O)[C@]3(CC[C@@](C)([C@H]4CC[C@](O)(CC)[C@H](C)O4)O3)O2)[C@H](C)C[C@@H]1C | 14.7 µM | 3.55 µM | 2.95 | 43.4 µM | 12.22 | 6.09 | 0.48 | 7.12 µM | – | –
4 | CC[C@@H](C(=O)[C@@H](C)[C@@H](O)[C@H](C)[C@@H]1O[C@@H]([C@@H](CC)C(=O)O)CC[C@@H]1C)[C@H]1O[C@]2(C=C[C@@H](O)[C@]3(CC[C@@](C)([C@H]4CC[C@](O)(CC)[C@H](C)O4)O3)O2)[C@H](C)C[C@@H]1C [SALINOMYCIN] | 0.53 µM | 0.33 µM | 52.38 | – | 84.12 | 47.05 | 1.11 | 0.59 µM | – | –

More lines, in order of falling IC50 (LoVo [3]), values ahead:

Row | IC50 (LoVo [3]) | IC50 (MV4-11 [5]) | Compound | Ratio IC50 (LoVo [1]) | IC50 (BALB/3T3) | Ratio IC50 (MV4-11 [2]) | Ratio IC50 [4] | Ratio IC50 (LoVo [6]) | IC50 [7] | Ratio IC50 [8] | Ratio IC50 [9]
5 | 17.7 µM | 5.81 µM | CC[C@@H](C(=O)[C@@H](C)[C@@H](O)[C@H](C)[C@@H]1O[C@@H]([C@@H](CC)C(=O)N[C@@H](CO)C(=O)OC)CC[C@@H]1C)[C@H]1O[C@]2(C=C[C@@H](O)[C@]3(CC[C@@](C)([C@H]4CC[C@](O)(CC)[C@H](C)O4)O3)O2)[C@H](C)C[C@@H]1C | 2.27 | 40.1 µM | 6.9 | 5.16 | 0.44 | 7.77 µM | – | –
6 | 3.67 µM | 0.8 µM | CC[C@@H](C(=O)[C@@H](C)[C@@H](O)[C@H](C)[C@@H]1O[C@@H]([C@@H](CC)C(=O)N[C@@H](Cc2cnc[nH]2)C(=O)OC)CC[C@@H]1C)[C@H]1O[C@]2(C=C[C@@H](O)[C@]3(CC[C@@](C)([C@H]4CC[C@](O)(CC)[C@H](C)O4)O3)O2)[C@H](C)C[C@@H]1C | 10.08 | 37 µM | 46.26 | 43.54 | 0.23 | 0.85 µM | 3 | 9
7 | 0.09 µM | 0.05 µM | COc1cccc2c1C(=O)c1c(O)c3c(c(O)c1C2=O)C[C@@](O)(C(=O)CO)C[C@@H]3O[C@H]1C[C@H](N)[C@H](O)[C@H](C)O1 [DOXORUBICIN] | 3.44 | 0.31 µM | 6.2 | 0.04 | 80.67 | 7.26 µM | – | –
